Data set [1] relates to HNSCC, relapsed/refractory glioblastoma. The settings on record: plus spartalizumab; cited from earlier work.
Data set [2] has as its system advanced/metastatic PDA or colorectal cancer. To be noted: plus durvalumab; cited from earlier work.
For a further data set, the system named is pancreatic cancer. The settings on record: plus nivolumab; pancreatic cancer (N = 31); MSI-Stable; cited from earlier work.
For data set [3], the system named is patients with selected advanced solid tumors. It is filed as in vivo, human. The settings on record: Phase 1b. In short, it runs like this:
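Adults (≥18 y) with histologically or cytologically confirmed selected advanced solid tumours. Oral test compound started at 200 mg QD, with planned escalation to 400 mg QD, plus anti-PD-1 antibody 2 mg/kg IV every 3 weeks. DLT incidence defined the MTD (DLT criteria in supplement). AEs and lab abnormalities were graded by CTCAE v4.03 in all patients given ≥1 dose and summarized descriptively.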

Data set [4] deals with patients with PDA, PD-1/PD-L1 IR advanced solid tumors or prOVCA. Description: Phase 2, ARRY-382 300 mg QD plus pembrolizumab 200 mg IV Q3W: adverse events. It is filed as in vivo, human. The settings on record: all patients. In short, it runs like this:
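Open-label study at 12 US centres with three cohorts: pancreatic ductal adenocarcinoma after ≥1 prior systemic line; tumours progressing on anti-PD-1/PD-L1; ovarian, peritoneal or fallopian cancer progressing ≤6 months after ≥4 platinum cycles. Oral test compound 300 mg QD plus anti-PD-1 antibody 200 mg IV every 3 weeks. AEs, SAEs and labs graded by CTCAE v4.03 in all dosed patients; descriptive summary.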

Turning to `CNC(=O)c1cc(Oc2ccc3nc(N[C@@H]4CCCC[C@H]4O)sc3c2)ccn1` [BLZ945], the “Patients with a PR” value in data set [1] is listed as 2 patients.

On to `FC(F)(F)c1ccc(CNc2ccc(Cc3c[nH]c4ncc(Cl)cc34)cn2)cn1` [pexidartinib], for which, in data set [2], the “Patients with stable disease” value is listed as 4 patients.

In the case of “cabiralizumab: a CSF-1R–targeting antibody”, the “Patients with a PR” value in the data set on pancreatic cancer is given as 3 patients.

In the case of “pembrolizumab: humanized monoclonal antibody that blocks the interaction between PD-1 and its ligands PD-L1 and PD-L2 [reference compound]”, the “Pembrolizumab-related AEs: All AEs” value in data set [3] (Total, N = 19) is reported as 12 (63.2%) n (%). In data set [3] (all patients), the “Pembrolizumab-related increased AST” value is on record as 36.8% and the Pembrolizumab-related increased lipase is listed as 26.3%. In addition, the “AEs considered to be related to pembrolizumab” value in data set [4] is 36 (63.2%) n (%).
